Assay results: ChEMBL document CHEMBL3243948, “Vitamin B6 antagonists obtained by replacing or modifying the 2-methyl group” (J Med Chem, 1977)
Calls of active or inactive are those of the source. The rule behind the calls is not given here.

The molecules below were run against T1, Pyridoxal kinase (Homo sapiens, UniProt O00764) (assay: Competitive inhibition of pyridoxal phosphokinase (unknown origin)). Settings: not given.
T1 sequence (O00764 whole entry): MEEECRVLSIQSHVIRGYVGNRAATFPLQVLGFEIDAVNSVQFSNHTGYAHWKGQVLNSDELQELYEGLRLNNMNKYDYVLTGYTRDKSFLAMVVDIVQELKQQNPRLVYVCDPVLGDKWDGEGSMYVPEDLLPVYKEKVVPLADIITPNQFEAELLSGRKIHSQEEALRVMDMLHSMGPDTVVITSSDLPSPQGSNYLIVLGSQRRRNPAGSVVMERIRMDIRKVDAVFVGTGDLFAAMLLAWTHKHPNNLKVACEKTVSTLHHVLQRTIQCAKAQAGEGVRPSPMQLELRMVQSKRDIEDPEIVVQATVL
Procedure, shortened: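 Inhibitor tested against pyridoxal phosphokinase-catalysed phosphorylation of pyridoxal (substrate). Ki derived from competitive kinetics.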
Molecule `OCc1cnc(Cl)c(O)c1CO` has a Ki of 24 µM. Molecule `C#Cc1ncc(CO)c(CO)c1O` has a Ki of 105 µM.

Each molecule was assayed on TA3 (assay: Growth inhibition of mouse TA3 cells at 1 X 10^-4 M in presence of 10^-7 M pyridoxal). Settings: not given.
Format: functional, cell-based
In the case of `COc1cncc(C(=O)O)c1C(=O)O`, the “growth inhibition (GI)” value is reported as “inactive”. For `CCOC(=O)c1cncc(OC)c1C(=O)OCC`, the “growth inhibition (GI)” value was “inactive”. `COc1c(C)ncc(CO)c1CO` was tested, and the “growth inhibition (GI)” value was “inactive”. For `COc1c(C(=O)O)ncc(C(=O)O)c1C(=O)O`, the “growth inhibition (GI)” value was “inactive”. For `COc1cncc(CO)c1CO`, the “growth inhibition (GI)” value was “inactive”. In the case of `COc1cncc2c1C(=O)OC2=O`, the “growth inhibition (GI)” value is reported as “inactive”. With `COC(=O)c1cncc(OC)c1C(=O)OC` the “growth inhibition (GI)” value was “inactive”.

The molecules below were run on TA3 (assay: Growth inhibition of mouse TA3 cells in presence of 10^-7 M pyridoxal relative to control). Settings: not given.
Format: functional
Procedure, shortened: (§1)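 Mouse mammary adenocarcinoma TA3 cells cultured in Eagle's medium with minimal pyridoxal (1 X 10^-7 M) to sustain growth. Compounds were scored for inhibition of growth.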
`NCc1ncc(CO)c(CO)c1O` was tested, and the “growth inhibition (GI)” value was 25%. With `CNc1ncc(CO)c(CO)c1O.Cl` the “growth inhibition (GI)” value was 15%. `NC(=O)c1ncc(CO)c(CO)c1O` was tested, and the “growth inhibition (GI)” value was 40%.

What follows are molecules tested on TA3 (assay: Growth inhibition of mouse TA3 cells in presence of 10^-5 M pyridoxal). Settings: not given.
Format: functional
Procedure, shortened: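 TA3 mouse mammary adenocarcinoma cells grown in complete Eagle's medium, which holds a higher pyridoxal level than the minimal medium. Compounds were tested for growth inhibition.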
In the case of `Cl.Nc1ncc(CO)c(CO)c1O`, the “growth inhibition (GI)” value is reported as “inactive”. Molecule `OCc1cnc(/C=N/N=C/c2ncc(CO)c(CO)c2O)c(O)c1CO` has an ID50 of 1.1 ×10⁻⁵ M. For `OCc1cnc(Cl)c(O)c1CO`, the “growth inhibition (GI)” value was “inactive”.

Same assay, conditions: Mus musculus, TA3; read-out: ID50 (the source's name)
`C=Cc1ncc(CO)c(CO)c1O` gave an IC50 of 9.4 µM.

The molecules below were run on TA3 (assay: Growth inhibition of mouse TA3 cells in presence of 10^-7 M pyridoxal). Settings: not given.
Format: functional
Procedure, shortened: as §1
`N/N=C/c1ncc(CO)c(CO)c1O` gave an ID50 of 2.3 ×10⁻⁴ M. `NCc1ncc(CO)c(CO)c1O` gave an ID50 of 1 ×10⁻⁵ M. Molecule `CC1(C)OCc2cnc(CCl)c(OCc3ccccc3)c2CO1.Cl` has an ID50 of 12 ×10⁻⁵ M. Molecule `Cn1c(=O)oc2c(CO)c(CO)cnc21` has an ID50 of over 1 ×10⁻⁴ M. `Cl.Nc1ncc(CO)c(CO)c1O` was tested, and the ID50 was 1.25 ×10⁻⁵ M. `O=C(SCc1ncc(CO)c(CO)c1OCc1ccccc1)c1ccccc1` gave an ID50 of 3 ×10⁻⁵ M. `OCc1cnc(/C=N/N=C/c2ncc(CO)c(CO)c2O)c(O)c1CO` was tested, and the ID50 was 1.6 ×10⁻⁵ M. `Br.COC(=O)N(C)c1ncc(CO)c(CO)c1OCc1ccccc1` gave an ID50 of 1.6 ×10⁻⁴ M. Molecule `CNc1ncc(CO)c(CO)c1O.Cl` has an ID50 of 1 ×10⁻⁴ M. `O=Cc1ncc(CO)c(CO)c1O` was tested, and the ID50 was 1.7 ×10⁻⁴ M. `NC(=O)c1ncc(CO)c(CO)c1O` gave an ID50 of 1 ×10⁻⁴ M. `OCc1cnc(Cl)c(O)c1CO` was tested, and the ID50 was 4.5 ×10⁻⁵ M. For `O=C(O)c1ncc(CO)c(CO)c1O`, the ID50 was over 1 ×10⁻⁴ M. For `OCc1cnc(F)c(O)c1CO`, the ID50 was over 1 ×10⁻⁴ M.

Same assay, conditions: Mus musculus, TA3; read-out: ID50 (the source's name)
For `C=Cc1ncc(CO)c(CO)c1O`, the IC50 was 9.4 µM.
